The source made the active and inactive calls. The calls are words filed in the database; no cut-off is given here.
What was measured:
[1] = test system: HepG2; test: Cytotoxicity against human HepG2 cells after 72 hrs by MTT assay; format: functional, cell-based; conditions: HepG2, 72 h
Outline: (§1)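 MTT assay. Cells were plated and grown 24 h at 37 °C, 5% CO2, then exposed to compound in medium with 0.1% DMSO for 72 h. MTT (5 mg/mL in PBS) was added for 4 h and absorbance read at 490 nm. IC50 was taken from dose-response curves; at least three independent experiments.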

[2] = test system: HCT-116; test: Cytotoxicity against human HCT116 cells after 72 hrs by MTT assay; format: functional, cell-based; conditions: HCT-116, 72 h; outline: as §1
[3] = test system: Mus musculus; test: Toxicity in ICR mouse xenografted with […] cells assessed as body weight at 30 mg/kg, iv administered once daily for 21 days measured post last dose (reference value: 26 +/- 0.6 g); format: organism-based; conditions: in vivo, 504 h
[4] = test system: L02; test: Cytotoxicity against human LO2 cells after 72 hrs by MTT assay; format: cell-based; conditions: L02, 72 h; outline: as §1
[5] = test system: H22; test: Antitumor activity against […] H22 cells xenografted in ICR mouse assessed as tumor growth inhibition at 30 mg/kg, iv administered once daily for 21 days measured post last dose relative to control; format: functional; conditions: 504 h, read-out: TGI
[6] = test system: SMMC-7721; test: Cytotoxicity against human SMMC7721 cells after 72 hrs by MTT assay; format: functional, cell-based; conditions: SMMC-7721, 72 h; outline: as §1
[7] = test system: HL-60; test: Cytotoxicity against human HL60 cells after 72 hrs by MTT assay; format: functional, cell-based; conditions: HL-60, 72 h; outline: as §1
[8] = test system: HepG2; test: Cytotoxicity against human HepG2 cells at 2 uM after 72 hrs by MTT assay; format: functional, cell-based
Outline: (§2)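 HepG2 cells were pretreated for 2 h with graded concentrations of carboxy-PTIO (an NO scavenger), or left unpretreated. They were then exposed to 2 μM compound for 72 h, and growth was assessed by MTT. Mean ± SD, n=3.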

[9] = test system: HepG2; test: Cell cycle arrest in human HepG2 cells assessed as accumulation at G1 phase at 1 uM after 72 hrs by propidium iodide staining based flow cytometric method (reference value: 56.77%); format: functional
Outline: (§3)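 HepG2 cells were seeded and grown 24 h at 37 °C, 5% CO2. They were then exposed to 0, 0.5, 1 or 2 μM for 72 h, fixed in 70% ethanol at 4 °C for 12 h, and stained with RNase A plus propidium iodide for 30 min. DNA content was measured by flow cytometry to give the cell-cycle phase distribution.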

[10] = test system: HepG2; test: Cell cycle arrest in human HepG2 cells assessed as accumulation at G2 phase at 2 uM after 72 hrs by propidium iodide staining based flow cytometric method (reference value: 17.45%); format: functional; outline: as §3
[11] = test system: HepG2; test: Cell cycle arrest in human HepG2 cells assessed as accumulation at G2 phase at 0.5 uM after 72 hrs by propidium iodide staining based flow cytometric method (reference value: 17.45%); format: functional; outline: as §3
[12] = Induction of NO release assessed as nitrite formation in PBS at 100 uM up to 300 mins by Griess assay
Outline: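 Compound at 100 μM was incubated at 37 °C in PBS, pH 7.4, containing 2% DMSO and 5.0 mM L-cysteine, in acellular or HepG2 cell lysates, and sampled over time. Samples were mixed with Griess reagent at 37 °C for 15 min and read at 540 nm. Nitrite was quantified against a sodium nitrite standard curve, in triplicate.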

[13] = test system: HepG2; test: Induction of apoptosis in human HepG2 cells assessed as live cells at 0.5 uM after 72 hrs by Annexin V-APC/7-AAD staining based flow cytometric method (reference value: 94.99%); format: functional
[14] = test system: HepG2; test: Induction of apoptosis in human HepG2 cells assessed as live cells at 1 uM after 72 hrs by Annexin V-APC/7-AAD staining based flow cytometric method (reference value: 94.99%); format: functional
[15] = test system: HepG2; test: Cell cycle arrest in human HepG2 cells assessed as accumulation at S phase at 2 uM after 72 hrs by propidium iodide staining based flow cytometric method (reference value: 25.78%); format: functional; outline: as §3
[16] = test system: HepG2; test: Cell cycle arrest in human HepG2 cells assessed as accumulation at S phase at 1 uM after 72 hrs by propidium iodide staining based flow cytometric method (reference value: 25.78%); format: functional; outline: as §3
[17] = test system: HepG2; test: Disruption of mitochondrial membrane potential in human HepG2 cells assessed as collapse of the mitochondrial membrane potential at 0.5 uM after 72 hrs by JC1 staining based flow cytometric method (reference value: 3.05%); format: functional
Outline: (§4)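 HepG2 cells were exposed to 0, 0.5, 1 or 2 μM for 72 h, washed in PBS, and resuspended in JC-1 incubation buffer at 37 °C for 15 min. The fractions of cells with healthy or collapsed mitochondrial membrane potential were determined by flow cytometry.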

[18] = test system: H22; test: Antitumor activity against […] H22 cells xenografted in ICR mouse assessed as tumor weight at 30 mg/kg, iv administered once daily for 21 days measured post last dose (reference value: 4.38 +/- 0.16 g); format: functional
[19] = test system: HepG2; test: Induction of apoptosis in human HepG2 cells assessed as early apoptotic cells at 2 uM after 72 hrs by Annexin V-APC/7-AAD staining based flow cytometric method (reference value: 2.06%); format: functional
[20] = test system: HepG2; test: Induction of apoptosis in human HepG2 cells assessed as necrotic cells at 1 uM after 72 hrs by Annexin V-APC/7-AAD staining based flow cytometric method (reference value: 2.44%); format: functional
[21] = test system: HepG2; test: Induction of apoptosis in human HepG2 cells assessed as live cells at 2 uM after 72 hrs by Annexin V-APC/7-AAD staining based flow cytometric method (reference value: 94.99%); format: functional
[22] = test system: H22; test: Antitumor activity against […] H22 cells xenografted in ICR mouse assessed as tumor weight at 15 mg/kg, iv administered once daily for 21 days measured post last dose (reference value: 4.38 +/- 0.16 g); format: functional
[23] = test system: H22; test: Antitumor activity against […] H22 cells xenografted in ICR mouse assessed as tumor growth inhibition at 15 mg/kg, iv administered once daily for 21 days measured post last dose relative to control; format: functional; conditions: 504 h, read-out: TGI
[24] = test system: HepG2; test: Cell cycle arrest in human HepG2 cells assessed as accumulation at G2 phase at 1 uM after 72 hrs by propidium iodide staining based flow cytometric method (reference value: 17.45%); format: functional; outline: as §3
[25] = test system: HepG2; test: Induction of apoptosis in human HepG2 cells assessed as necrotic cells at 0.5 uM after 72 hrs by Annexin V-APC/7-AAD staining based flow cytometric method (reference value: 2.44%); format: functional
[26] = test system: HepG2; test: Induction of apoptosis in human HepG2 cells assessed as early apoptotic cells at 1 uM after 72 hrs by Annexin V-APC/7-AAD staining based flow cytometric method (reference value: 2.06%); format: functional
[27] = test system: HepG2; test: Induction of apoptosis in human HepG2 cells after 72 hrs by Annexin V-APC/7-AAD staining based flow cytometric method; format: functional, cell-based
[28] = test system: HepG2; test: Disruption of mitochondrial membrane potential in human HepG2 cells assessed as intact mitochondrial membrane at 1 uM after 72 hrs by JC1 staining based flow cytometric method (reference value: 96.94%); format: functional; outline: as §4
[29] = test system: HepG2; test: Induction of apoptosis in human HepG2 cells assessed as late apoptotic cells at 2 uM after 72 hrs by Annexin V-APC/7-AAD staining based flow cytometric method (reference value: 0.51%); format: functional
[30] = test system: HepG2; test: Induction of apoptosis in human HepG2 cells assessed as necrotic cells at 2 uM after 72 hrs by Annexin V-APC/7-AAD staining based flow cytometric method (reference value: 2.44%); format: functional
[31] = test system: HepG2; test: Induction of apoptosis in human HepG2 cells assessed as early apoptotic cells at 0.5 uM after 72 hrs by Annexin V-APC/7-AAD staining based flow cytometric method (reference value: 2.06%); format: functional
[32] = test system: Mus musculus; test: Toxicity in ICR mouse xenografted with […] cells assessed as body weight at 15 mg/kg, iv administered once daily for 21 days measured post last dose (reference value: 26 +/- 0.6 g); format: organism-based; conditions: in vivo, 504 h
[33] = test system: HepG2; test: Cell cycle arrest in human HepG2 cells assessed as accumulation at S phase at 0.5 uM after 72 hrs by propidium iodide staining based flow cytometric method (reference value: 25.78%); format: functional; outline: as §3
[34] = test system: HepG2; test: Cytotoxicity against human HepG2 cells at 2 uM after 72 hrs in presence of NO scavenger PTIO by MTT assay; format: functional, cell-based; outline: as §2
[35] = test system: HepG2; test: Disruption of mitochondrial membrane potential in human HepG2 cells assessed as collapse of the mitochondrial membrane potential at 2 uM after 72 hrs by JC1 staining based flow cytometric method (reference value: 3.05%); format: functional; outline: as §4
[36] = test system: HepG2; test: Induction of apoptosis in human HepG2 cells assessed as late apoptotic cells at 0.5 uM after 72 hrs by Annexin V-APC/7-AAD staining based flow cytometric method (reference value: 0.51%); format: functional
[37] = test system: HepG2; test: Disruption of mitochondrial membrane potential in human HepG2 cells assessed as intact mitochondrial membrane at 0.5 uM after 72 hrs by JC1 staining based flow cytometric method (reference value: 96.94%); format: functional; outline: as §4
[38] = test system: HepG2; test: Cell cycle arrest in human HepG2 cells assessed as accumulation at G1 phase at 0.5 uM after 72 hrs by propidium iodide staining based flow cytometric method (reference value: 56.77%); format: functional; outline: as §3
[39] = test system: HepG2; test: Cell cycle arrest in human HepG2 cells assessed as accumulation at G1 phase at 2 uM after 72 hrs by propidium iodide staining based flow cytometric method (reference value: 56.77%); format: functional; outline: as §3
[40] = test system: HepG2; test: Disruption of mitochondrial membrane potential in human HepG2 cells assessed as collapse of the mitochondrial membrane potential at 1 uM after 72 hrs by JC1 staining based flow cytometric method (reference value: 3.05%); format: functional; outline: as §4
[41] = test system: HepG2; test: Disruption of mitochondrial membrane potential in human HepG2 cells assessed as intact mitochondrial membrane at 2 uM after 72 hrs by JC1 staining based flow cytometric method (reference value: 96.94%); format: functional; outline: as §4
[42] = test system: HepG2; test: Induction of apoptosis in human HepG2 cells assessed as late apoptotic cells at 1 uM after 72 hrs by Annexin V-APC/7-AAD staining based flow cytometric method (reference value: 0.51%); format: functional

`COc1ccc2cc3[n+](cc2c1OCCCCCO[N+](=O)[O-])CCc1cc2c(cc1-3)OCO2` gave an IC50 [1] of 12.4 µM.
Work on `COc1cc2c(cc1OC)-c1cc3ccc(OC)c(OC)c3c[n+]1CC2.[Cl-]` [PALMATINE CHLORIDE] yielded an IC50 [2] greater than 100 µM, an Activity [3] of 25.5 g and an IC50 [4] greater than 100 µM. The IC50 [1] was greater than 100 µM, the inhibition in vivo at 30 mg/kg [5] was 41.6% and the IC50 [6] was greater than 100 µM. The IC50 [7] was greater than 100 µM.
For `COc1cc2c(cc1OC)-c1c(Br)c3ccc(OC)c(OCCCCCCCCO[N+](=O)[O-])c3c[n+]1CC2.[Br-]`, the IC50 [2] was 2.29 µM, the Activity [8] was “Active” and the Activity [9] was 47.33%. For the same compound, the Activity [10] was 41.45%, the Activity [11] was 23.38% and the Activity [12] was “Active”. The Activity [13] was 85.1%, the Activity [3] was 25.2 g and the Activity [14] was 63.61%. The Activity [15] was 24.23%, the Activity [16] was 23.1% and the Activity [17] was 12.1%. It also gave an IC50 [4] of 28.9 µM, an Activity [18] of 1.64 g and an Activity [19] of 41.13%. It also gave an Activity [20] of 4.32%, an Activity [21] of 44.44% and an Activity [22] of 2.37 g. The inhibition in vivo at 15 mg/kg [23] was 45.9%, the IC50 [1] was 1.36 µM and the Activity [24] was 29.57%. It also gave an inhibition in vivo at 30 mg/kg [5] of 62.5%, an IC50 [6] of 1.21 µM and an Activity [25] of 1.49%. The Activity [26] was 22.97%, the Activity [27] was “Dose-dependent effect” and the Activity [28] was 74.5%. For the same compound, the Activity [29] was 10.01%, the Activity [30] was 4.43% and the Activity [31] was 11.02%. For the same compound, the Activity [32] was 25.4 g, the Activity [33] was 25.49% and the Activity [34] was “inactive”. For the same compound, the Activity [35] was 40.5%, the Activity [36] was 2.39% and the Activity [37] was 87.9%. The Activity [38] was 51.14%, the IC50 [7] was 1.26 µM and the Activity [39] was 34.32%. For the same compound, the Activity [40] was 25.5%, the Activity [41] was 59.5% and the Activity [42] was 9.11%.
